Among the data in the RNAGym collection of RNA variant scans (doi:10.1126/science.aae0568) are yeast fitness values, retold here.

This sample holds only a part of the variants without activity.

B1: tRNA (parent)
chain: GUUCCGUUGGCGUAAUGGUAACGCGUCUCCCUCCUAAGGAGAAGACUGCGGGUUCGAGUCCCGUACGGAACG

Variants of B1 are the subject of the data set. The experiment in a line: yeast fitness relative to wild type (ratio to wild type); higher = fitter; tRNA-Arg(CCU), competitive growth, 37 C, YPD. The essentials: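 Gene amplicons from the start population and from each of six end populations were read by 100-nucleotide paired-end sequencing. Those end populations came from pooled Saccharomyces cerevisiae strains carrying tRNA-Arg(CCU) gene variants at the native locus, competed in YPD at 37°C for 24 hours. Fitness relative to wild type was worked out from changes in genotype frequencies. Genotypes needed ≥ 100 starting reads, and estimates < 0.5 were set to 0.5.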
Regarding C30U G44A C46A, the yeast fitness worked out at 0.637.

As for C31G A43U C46G C62U, the yeast fitness was not above 0.5.

For C30U G58C, the yeast fitness came to 0.822.

In the case of C30U G58A, the yeast fitness turned out to be 0.919.

As for C31A A36U U53A, the yeast fitness was not above 0.5.

As to C31G A36U G48A A57C, the yeast fitness is not above 0.5.

As to C31G G41A G63U, the yeast fitness came to 0.609.

For C31G G41A G52C C60U C62G C66G, the yeast fitness is 0.539.

For C30U C49G C61U, the yeast fitness was 0.547.

As to C30U A43C U47G U54G, the yeast fitness is 0.85.

For the variant C31G C34G A57C, the yeast fitness was 0.685.

In the case of C31A A37C G58C, the yeast fitness is 0.521.

Turning to C30U C31G A57U, the yeast fitness is not above 0.5.

On to C31G A70U, for which the yeast fitness is 0.938.

Turning to C31G A70C, the yeast fitness amounted to 0.689.

In the case of C30U G68C, the yeast fitness worked out at 0.813.

Regarding C30U C31G A37U G48C, the yeast fitness was not above 0.5.

With C31G G51A G68C, the yeast fitness came out at 0.545.

Take C30U C31G A65C: the yeast fitness amounted to 0.821.

Consider C30U A37C C49U C66U, for which the yeast fitness was not above 0.5.

As for C30U U32A A36U A37U C62U A69U, the yeast fitness was not above 0.5.

As to C30U G38C A65G, the yeast fitness stood at 0.53.

On to C30U C49A, for which the yeast fitness was 0.547.

For C30U C49G, the yeast fitness was determined as 0.718.

Take C30U U47C C66U: the yeast fitness was determined as 0.577.

As for C31G C33U, the yeast fitness is 0.673.

In the case of C31G C33G, the yeast fitness was 0.565.

Turning to C31G C33U A42U, the yeast fitness is 0.649.

For C31A A37G C55U A57G, the yeast fitness was 0.531.

Take C30U C31A A40U G56A: the yeast fitness is not above 0.5.

For C31G A37U, the yeast fitness was determined as 0.728.

Consider C30G U35C C62U, for which the yeast fitness is 0.551.

Regarding C31A G38C G44A A65G, the yeast fitness was found to be 0.534.

C30U C46U A70G: the yeast fitness was found to be 0.601.

On to C31A C33G A45G G48A, for which the yeast fitness is not above 0.5.

On to C30U C66G A70G, for which the yeast fitness was not above 0.5.

For the variant C31G C33U U59G C66U G68A, the yeast fitness is 0.543.

Turning to C31G A36U U53C C61A G68A, the yeast fitness is not above 0.5.

For C30U C31G, the yeast fitness was found to be 0.79.

Consider C30U C31A, for which the yeast fitness was determined as 0.754.

On to C30U C66U A69U, for which the yeast fitness came out at 0.602.

Turning to C31G C33G U47A, the yeast fitness was 0.581.

Take C30U G48C G68C: the yeast fitness was found to be 0.636.

With C31G A40G A45C U47C U53A A70U, the yeast fitness was not above 0.5.

As for C30U G48A G67A, the yeast fitness was not above 0.5.

With C30U C46G C49U A69C, the yeast fitness was not above 0.5.

Take C30U A45C G58A G67U: the yeast fitness is not above 0.5.

Consider C31G C46U, for which the yeast fitness was 0.998.

Consider C31G A57U A69C A70G, for which the yeast fitness is not above 0.5.

C31G A40G C49U G50C A70C: the yeast fitness was not above 0.5.

Regarding C31A A42G A43U G56C, the yeast fitness was not above 0.5.

As for C31A C66G, the yeast fitness was found to be 0.615.

For C31A C46U, the yeast fitness stood at 0.947.

As for C30U G58A C61G G68C A70U, the yeast fitness is not above 0.5.

For the variant C31G G41A U47C G52C C60U C62G C66G, the yeast fitness was not above 0.5.

Take C31G G51A: the yeast fitness amounted to 0.749.

Turning to C31A A43G A65G, the yeast fitness stood at 0.702.

As to C31G C33U C61U, the yeast fitness was not above 0.5.

For the variant C31G A43C, the yeast fitness worked out at 0.932.

Take C31G A43G: the yeast fitness was determined as 0.982.

Consider C30U U53G, for which the yeast fitness worked out at 0.618.

In the case of C30U U53A, the yeast fitness stood at 0.672.

Take C30U C31U C49A: the yeast fitness is not above 0.5.

Consider C30U A37U, for which the yeast fitness was determined as 0.65.

For the variant C31A A43C A45C, the yeast fitness was not above 0.5.

In the case of C30U A42U A43C A70C, the yeast fitness was not above 0.5.

Regarding C31G A40G, the yeast fitness worked out at 0.719.

In the case of C31G C34U A40C G50A C55G C62A, the yeast fitness is not above 0.5.

Consider C31G A45G U47A, for which the yeast fitness turned out to be 0.893.

For the variant C31G G63A C66U, the yeast fitness came out at 0.64.

Consider C31G C46U A65U, for which the yeast fitness came to 0.789.

Take C30U C46A C66U: the yeast fitness was 0.83.

In the case of C31G C33U U53C U54G C55A, the yeast fitness was not above 0.5.

Take C30U C61U G63A A65G: the yeast fitness was not above 0.5.

Consider C30U U47A C66A, for which the yeast fitness was not above 0.5.

Regarding C31A C60A A65U, the yeast fitness amounted to 0.619.

For C30U A70C, the yeast fitness came out at 0.869.

With C30U A70G, the yeast fitness was determined as 0.941.

As for C30U A70U, the yeast fitness amounted to 0.962.

In the case of C30U G52A, the yeast fitness is 0.785.

On to C30U A45G G48C G58C U59A, for which the yeast fitness was 0.548.

On to C31A A37U G67C, for which the yeast fitness is 0.575.

As to C30U U54A, the yeast fitness came to 0.561.

C31G G67C A69U: the yeast fitness was not above 0.5.

As for C30U C31U A57G, the yeast fitness came out at 0.75.

Regarding C30U C49U G52A, the yeast fitness stood at 0.584.

As for C31G A45U U47A, the yeast fitness is 0.521.

Turning to C30U G39A C60G, the yeast fitness was 0.57.

Take C31A C34U: the yeast fitness was 0.555.

For the variant C31A C34G, the yeast fitness was not above 0.5.

In the case of C30U A45U, the yeast fitness worked out at 0.955.

For the variant C31G A43U C46G A70U, the yeast fitness was determined as 0.527.

For the variant C30U C34G A40C C49G G68C, the yeast fitness is not above 0.5.

On to C31A A65U, for which the yeast fitness amounted to 0.725.

In the case of C30G U35A C61U C66G A69U, the yeast fitness was 0.633.

On to C31A G44A C55G A70G, for which the yeast fitness is not above 0.5.

With C31A U59G, the yeast fitness worked out at 0.771.

For C30U U35A G63C A65U, the yeast fitness was not above 0.5.

For C30U U35A G63C A65C, the yeast fitness is not above 0.5.

C30U C34U A37U U59C A65U: the yeast fitness was not above 0.5.

Consider C31G C34U, for which the yeast fitness was 0.626.

With C31A G51C C55G A57U, the yeast fitness was not above 0.5.

Take C31G C61G C62G: the yeast fitness worked out at 0.514.

Turning to C31G C33G A57C, the yeast fitness is not above 0.5.

Regarding C30U C33U, the yeast fitness came to 0.669.

On to C30U C33G, for which the yeast fitness stood at 0.691.

Take C31G G41A G52C C60U C62G: the yeast fitness worked out at 0.53.

Consider C31G G58C, for which the yeast fitness turned out to be 0.88.

Take C31A A40G A43C G44A: the yeast fitness is not above 0.5.

Turning to C30U C34G U53C A69C, the yeast fitness was not above 0.5.

With C31G G67U, the yeast fitness worked out at 0.655.

Take C31G C55A A57U U59C C60U: the yeast fitness is not above 0.5.

For C31A A43G A70U, the yeast fitness is 0.708.

Regarding C31A A45U A70U, the yeast fitness turned out to be 0.789.

In the case of C31G G41A A43C G51C, the yeast fitness came out at 0.562.

Take C31G C34U A40C: the yeast fitness turned out to be 0.526.

As for C31A A40U C46A A70C, the yeast fitness turned out to be 0.626.

As to C31A U32C C46U, the yeast fitness is not above 0.5.

As for C30U U47A, the yeast fitness worked out at 0.695.

Turning to C30U U47G, the yeast fitness was 0.588.

As for C30U A42G A43U U54A, the yeast fitness was not above 0.5.

Turning to C30U G48C A65G, the yeast fitness was 0.606.

Consider C30U G56A A69C, for which the yeast fitness turned out to be 0.566.

As to C31G U35C C66U, the yeast fitness worked out at 0.558.

Turning to C30G U47C, the yeast fitness was 0.701.

Regarding C31A C33U G41A C62A, the yeast fitness was not above 0.5.

For the variant C30U G38C A57G, the yeast fitness is not above 0.5.

On to C31G G56A, for which the yeast fitness worked out at 0.98.

On to C31G G56U, for which the yeast fitness stood at 0.723.

On to C31A C62A, for which the yeast fitness is 0.6.

For the variant C30U A57U, the yeast fitness was 0.863.

In the case of C31A A40U C46A, the yeast fitness was found to be 0.555.

For C31G G58C C62U, the yeast fitness is 0.838.

In the case of C31G G48A C55A C62A, the yeast fitness was not above 0.5.

C30U G51A C66U A70C: the yeast fitness is not above 0.5.

Turning to C30U C31G G39C C55A C62U A70U, the yeast fitness was not above 0.5.

Consider C31G G50C G58C, for which the yeast fitness came to 0.571.

As to C30U A45U C49G, the yeast fitness came out at 0.713.

For C31A A45C C62U G63A U64G, the yeast fitness was not above 0.5.

As for C30U U54A G63A, the yeast fitness came out at 0.704.

In the case of C31G A65G, the yeast fitness was determined as 0.867.

For the variant C31G A65C, the yeast fitness was determined as 0.691.

Take C30U U35A C62A: the yeast fitness was not above 0.5.

On to C31A G51A G58C, for which the yeast fitness stood at 0.561.

Regarding C30G U59G C66A, the yeast fitness is not above 0.5.

With C31G A40G C49U G50C, the yeast fitness was not above 0.5.

As to C31G C62A, the yeast fitness worked out at 0.607.

In the case of C30U G51C G58C, the yeast fitness is not above 0.5.

As for C31A G48A C66U, the yeast fitness stood at 0.646.

C31A A40U A42G: the yeast fitness stood at 0.606.

Turning to C30U G48A, the yeast fitness is 0.861.

On to C30U G44A A65C, for which the yeast fitness came out at 0.553.

C31G A42U A43C: the yeast fitness was found to be 1.15.

Turning to C31G G51A C55G G68C, the yeast fitness was found to be 0.56.

For the variant C30U G39A C62U G68C, the yeast fitness came to 0.571.

As for C31A C34U C61G, the yeast fitness was 0.609.

As to C30U C31U A37G A43G, the yeast fitness was not above 0.5.

As to C30U C34G G38C A65C, the yeast fitness amounted to 0.537.

With C31G A36U G39A C62U, the yeast fitness was not above 0.5.

As to C31G U35C, the yeast fitness stood at 0.823.

As to C31G A45C C49A, the yeast fitness was 0.807.

Regarding C31A A40U U53G G56C C62G A70C, the yeast fitness was not above 0.5.

Consider C31G G51C A70G, for which the yeast fitness was not above 0.5.

For the variant C31G G51C A70U, the yeast fitness was determined as 0.561.

Consider C31A G56A A65G C66A G68C, for which the yeast fitness is 0.562.

Turning to C30U C46U A57U, the yeast fitness worked out at 0.515.

With C31A C60G, the yeast fitness was found to be 0.516.
